This passage reports Tm and folding enthalpy results from the array DNA melting data of Ke et al. (doi:10.1101/2024.01.08.574731).

Data set [1] is described as follows: melting temperature; fluorescence melt of hairpins on a sequencing array, two-state fit, raised by 9.35 °C to match UV melts. The settings on record: sodium 0.088 M. The essentials:
(§1)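 Cy3 signals were normalised both to pre-quench Cy3 and to control constructs. They came from library hairpins carrying annealed Cy3 and quencher oligos on a sequenced MiSeq flow cell, imaged in 50 mM Na-HEPES pH 8.0, 25 mM NaCl, in 2.5 °C steps up to 60 °C. Bootstrapped two-state fits gave melting temperature and folding enthalpy, and four replicates were combined by inverse variance. Fitted temperatures were then raised by 9.35 °C to match UV melts.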

Data set [2] can be described thus: folding enthalpy; higher = less favourable; fluorescence melt of hairpins on a sequencing array, two-state fit. To be noted: sodium 0.088 M. The procedure, abridged:
as §1

As for GATCGGTGTCCCGATC ((((((....)))))), the Tm in data set [1] worked out at 58.4 °C. In addition, the folding enthalpy in data set [2] was -160 kJ/mol.
In the same order, the values of GATCGGTTACCCGATC ((((((....)))))) are 57.3 °C and -173 kJ/mol.
On the same counts, the results for GATCGGTTAGCCGATC ((((((....)))))) are 58.6 °C and -194 kJ/mol.
For the sequence GATCGGTTTGCCGATC ((((((....)))))), the Tm in data set [1] worked out at 61.6 °C. Further, in data set [2], the folding enthalpy is -200 kJ/mol.
Regarding GATCGTAAACACGATC ((((((....)))))), the Tm in data set [1] is 52 °C. Also, the folding enthalpy in data set [2] is -154 kJ/mol.
On to GATCGTAACACGATC ((((((...)))))), for which, in data set [1], the Tm turned out to be 57.5 °C. Also, the folding enthalpy in data set [2] is -156 kJ/mol.
In the same order, the values of GATCGTAACGACGATC ((((((....)))))) are 54.9 °C and -145 kJ/mol.
GATCGTAACTACGATC ((((((....)))))): the Tm in data set [1] stood at 56 °C. The folding enthalpy in data set [2] was -174 kJ/mol.
In the same order, the values of GATCGTACAAACGATC ((((((....)))))) are 52.6 °C and -168 kJ/mol.
In the same order, the values of GATCGTACTAACGATC ((((((....)))))) are 54.8 °C and -164 kJ/mol.
In the same order, the values of GATCGTAGACACGATC ((((((....)))))) are 54.2 °C and -167 kJ/mol.
For GATCGTAGATACGATC ((((((....)))))), the Tm in data set [1] is 55.1 °C. In addition, in data set [2], the folding enthalpy was -135 kJ/mol.
Regarding GATCGTAGCACGATC ((((((...)))))), the Tm in data set [1] stood at 56.5 °C. Moreover, the folding enthalpy in data set [2] is -145 kJ/mol.
With GATCGTAGGAACGATC ((((((....)))))), the Tm in data set [1] was determined as 52.4 °C. Further, the folding enthalpy in data set [2] is -129 kJ/mol.
Regarding GATCGTAGGCACGATC ((((((....)))))), in data set [1], the Tm stood at 54.2 °C. The folding enthalpy in data set [2] is -155 kJ/mol.
On the same counts, the results for GATCGTAGGGACGATC ((((((....)))))) are 56 °C and -132 kJ/mol.
For the sequence GATCGTAGTACGATC ((((((...)))))), the Tm in data set [1] was found to be 54.7 °C. In addition, in data set [2], the folding enthalpy was -124 kJ/mol.
In the case of GATCGTCAAACGATC ((((((...)))))), the Tm in data set [1] turned out to be 52.1 °C. Moreover, the folding enthalpy in data set [2] was -133 kJ/mol.
As for GATCGTCAACACGATC ((((((....)))))), in data set [1], the Tm came to 51.5 °C. The folding enthalpy in data set [2] was -138 kJ/mol.
Take GATCGTCATAACGATC ((((((....)))))): in data set [1], the Tm is 55 °C. Moreover, the folding enthalpy in data set [2] was -162 kJ/mol.
For GATCGTCCAAACGATC ((((((....)))))), the Tm in data set [1] amounted to 55.2 °C. For the same sequence, the folding enthalpy in data set [2] was -179 kJ/mol.
On the same counts, the results for GATCGTCCCGACGATC ((((((....)))))) are 59.8 °C and -181 kJ/mol.
On the same counts, the results for GATCGTCCTAACGATC ((((((....)))))) are 55.5 °C and -169 kJ/mol.
In the same order, the values of GATCGTCCTTACGATC ((((((....)))))) are 53.8 °C and -170 kJ/mol.
Consider GATCGTCTAGACGATC ((((((....)))))), for which the Tm in data set [1] came to 59.7 °C. Besides, the folding enthalpy in data set [2] was -156 kJ/mol.
In the case of GATCGTCTGAACGATC ((((((....)))))), in data set [1], the Tm amounted to 55.6 °C. In addition, the folding enthalpy in data set [2] is -166 kJ/mol.
As to GATCGTGAAGACGATC ((((((....)))))), the Tm in data set [1] came to 57 °C. Also, the folding enthalpy in data set [2] is -132 kJ/mol.
On the same counts, the results for GATCGTGACCACGATC ((((((....)))))) are 61.3 °C and -162 kJ/mol.
On the same counts, the results for GATCGTGACTACGATC ((((((....)))))) are 61.2 °C and -183 kJ/mol.
Consider GATCGTGAGACGATC ((((((...)))))), for which, in data set [1], the Tm is 54 °C. The folding enthalpy in data set [2] is -142 kJ/mol.
On the same counts, the results for GATCGTGAGGACGATC ((((((....)))))) are 53.5 °C and -143 kJ/mol.
As to GATCGTGATCACGATC ((((((....)))))), the Tm in data set [1] was found to be 58.2 °C. Further, in data set [2], the folding enthalpy was -222 kJ/mol.
In the case of GATCGTGCAACGATC ((((((...)))))), the Tm in data set [1] is 67.8 °C. In data set [2], the folding enthalpy is -172 kJ/mol.
In the same order, the values of GATCGTGCCAACGATC ((((((....)))))) are 66.6 °C and -124 kJ/mol.
In the same order, the values of GATCGTGCGCACGATC ((((((....)))))) are 64.6 °C and -214 kJ/mol.
Turning to GATCGTGGAAACGATC ((((((....)))))), the Tm in data set [1] is 61 °C. In addition, the folding enthalpy in data set [2] is -136 kJ/mol.
In the same order, the values of GATCGTGGCCACGATC ((((((....)))))) are 62.5 °C and -262 kJ/mol.
In the same order, the values of GATCGTGGCTACGATC ((((((....)))))) are 59 °C and -164 kJ/mol.
As to GATCGTGGGCACGATC ((((((....)))))), the Tm in data set [1] came to 56.8 °C. In data set [2], the folding enthalpy was -168 kJ/mol.
In the same order, the values of GATCGTGGGTACGATC ((((((....)))))) are 55.3 °C and -157 kJ/mol.
On the same counts, the results for GATCGTGGTACGATC ((((((...)))))) are 58.2 °C and -145 kJ/mol.
On the same counts, the results for GATCGTGGTTACGATC ((((((....)))))) are 58.3 °C and -169 kJ/mol.
For GATCGTGTAACGATC ((((((...)))))), in data set [1], the Tm came to 63.5 °C. Also, the folding enthalpy in data set [2] was -201 kJ/mol.
On to GATCGTGTATACGATC ((((((....)))))), for which the Tm in data set [1] is 62.1 °C. In addition, the folding enthalpy in data set [2] was -193 kJ/mol.
On to GATCGTGTCCACGATC ((((((....)))))), for which the Tm in data set [1] was found to be 60.3 °C. Moreover, in data set [2], the folding enthalpy was -192 kJ/mol.
Regarding GATCGTGTTACGATC ((((((...)))))), the Tm in data set [1] stood at 56.9 °C. The folding enthalpy in data set [2] is -149 kJ/mol.
On the same counts, the results for GATCGTGTTGACGATC ((((((....)))))) are 57.4 °C and -123 kJ/mol.
On to GATCGTGTTTACGATC ((((((....)))))), for which the Tm in data set [1] came to 57.5 °C. The folding enthalpy in data set [2] is -173 kJ/mol.
In the same order, the values of GATCGTTAATACGATC ((((((....)))))) are 54.6 °C and -152 kJ/mol.
On the same counts, the results for GATCGTTACACGATC ((((((...)))))) are 58.4 °C and -151 kJ/mol.
On the same counts, the results for GATCGTTAGAACGATC ((((((....)))))) are 55.2 °C and -145 kJ/mol.
With GATCGTTAGCACGATC ((((((....)))))), in data set [1], the Tm stood at 51.4 °C. Moreover, the folding enthalpy in data set [2] is -135 kJ/mol.
As for GATCGTTAGGACGATC ((((((....)))))), the Tm in data set [1] was 55.2 °C. Moreover, in data set [2], the folding enthalpy was -158 kJ/mol.
Consider GATCGTTAGTACGATC ((((((....)))))), for which, in data set [1], the Tm came out at 53.2 °C. For the same sequence, in data set [2], the folding enthalpy was -198 kJ/mol.
In the same order, the values of GATCGTTATCACGATC ((((((....)))))) are 52.7 °C and -176 kJ/mol.
For the sequence GATCGTTGCACGATC ((((((...)))))), the Tm in data set [1] came out at 60.7 °C. The folding enthalpy in data set [2] is -162 kJ/mol.
In the same order, the values of GATCGTTGCGACGATC ((((((....)))))) are 60.7 °C and -173 kJ/mol.
Consider GATCGTTGGACGATC ((((((...)))))), for which the Tm in data set [1] is 54.8 °C. For the same sequence, the folding enthalpy in data set [2] is -147 kJ/mol.
With GATCGTTGTCACGATC ((((((....)))))), the Tm in data set [1] stood at 54.9 °C. Also, in data set [2], the folding enthalpy was -171 kJ/mol.
GATCGTTTTTACGATC ((((((....)))))): in data set [1], the Tm was 56.9 °C. Besides, the folding enthalpy in data set [2] was -187 kJ/mol.
On the same counts, the results for GATCTAAAATAGATC ((((((...)))))) are 38.6 °C and -71.4 kJ/mol.
For the sequence GATCTAAAGATAGATC ((((((....)))))), the Tm in data set [1] is 30.6 °C. Besides, the folding enthalpy in data set [2] is -69 kJ/mol.
In the same order, the values of GATCTAACAGTAGATC ((((((....)))))) are 36.5 °C and -65.2 kJ/mol.
Consider GATCTAACATAGATC ((((((...)))))), for which, in data set [1], the Tm came to 39.5 °C. For the same sequence, in data set [2], the folding enthalpy was -139 kJ/mol.
For the sequence GATCTAACCTTAGATC ((((((....)))))), the Tm in data set [1] was 42.2 °C. Further, the folding enthalpy in data set [2] was -166 kJ/mol.
As to GATCTAAGATAGATC ((((((...)))))), the Tm in data set [1] was determined as 37.9 °C. Moreover, the folding enthalpy in data set [2] was -86 kJ/mol.
In the same order, the values of GATCTAAGCGTAGATC ((((((....)))))) are 36.9 °C and -113 kJ/mol.
In the same order, the values of GATCTAAGGTTAGATC ((((((....)))))) are 39.3 °C and -132 kJ/mol.
In the same order, the values of GATCTAATATAGATC ((((((...)))))) are 38.8 °C and -120 kJ/mol.
Turning to GATCTAATCGTAGATC ((((((....)))))), the Tm in data set [1] worked out at 36.1 °C. In addition, the folding enthalpy in data set [2] was -57.3 kJ/mol.
For the sequence GATCTAATCTAGATC ((((((...)))))), the Tm in data set [1] was 38.8 °C. Further, the folding enthalpy in data set [2] is -118 kJ/mol.
In the same order, the values of GATCTAATGGTAGATC ((((((....)))))) are 35.4 °C and -113 kJ/mol.
On the same counts, the results for GATCTAATTTAGATC ((((((...)))))) are 41.4 °C and -129 kJ/mol.
On the same counts, the results for GATCTACAAGTAGATC ((((((....)))))) are 48.2 °C and -143 kJ/mol.
With GATCTACAGTAGATC ((((((...)))))), the Tm in data set [1] was 39.3 °C. Also, the folding enthalpy in data set [2] is -162 kJ/mol.
On the same counts, the results for GATCTACAGTTAGATC ((((((....)))))) are 38.3 °C and -123 kJ/mol.
